Screens from PubChem.
A selection: hits, their analogues and other compounds. The true share with any hit is near 2.8%.
NPY2 pot ag: NPY-Y2 potentiators or agonists, primary screen, cell-based; AID 1359, 2008; activation, % at 3.6 µM; 220,000 compounds, 0.45% hits; Neuropeptide Y receptor type 2 (Homo sapiens), P49146; cells expressing NPY-Y2, potentiator/agonist read-out; in the data active means activation above about 27%;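 further: cells stimulated with NPY near EC25 plus isoproterenol at EC100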
NPY-Y1 antag: NPY-Y1 receptor antagonists, primary screen, cell-based; HEK293-CNG Y1 cells, membrane potential fluorescence; NPY at EC95, then isoproterenol; AID 1040, 2008; 200,000 compounds, 1% hits; inhibition, % at 3.6 µM;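 active means inhibition above the campaign mean inhibition of all tested compounds plus 3 SD, cut at about 20% in these data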
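Material: HEK293 Y1/CNG channel cell line | Also added: NPY (25 nM), isoproterenol (1 µM), Ro 20-1724 (25 µM) | Compound: One concentration, 3.6 µM, in 0.4% DMSO | Schedule: 3 h dye uptake, 1 h room-temperature compound, 45 min post-isoproterenol | Signal: Membrane-potential fluorescent dye readout | Read-out: % inhibition of NPY effect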
NPY-Y1 PAM-ag: NPY-Y1 receptor potentiators or agonists, primary screen, cell-based | Neuropeptide Y receptor type 1 (Homo sapiens), P25929 | NPY-Y1 expressing cells, potentiator/agonist activation | activation, % at 3.6 µM | 220,000 compounds, 0.37% hits; in the data active means activation above about 33%, passing the limit was not always enough;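 further: cells stimulated with NPY at EC10 then isoproterenol at EC100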
MDM2 E3 inh: MDM2-luciferase reporter signal enhancers, primary screen, MDM2 E3 ligase inhibitor project, cell-based, luminescence, 1536-well; E3 ubiquitin-protein ligase Mdm2 (Homo sapiens), Q00987; cell-based MDM2 ubiquitination luciferase reporter, 2 h; 0 = plate control, 100 = twice control, blank-subtracted; signal enhancement, % at 5 µM; 210,000 compounds, 0.11% hits;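 active means signal enhancement of 30% or more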;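 further: luminescence tracks abundance of the self-degrading MDM2-luciferase fusion protein; higher signal means inhibition of MDM2 E3 ligase activity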
Target sequence (Q00987 whole entry, looked up, the tested form may be a part): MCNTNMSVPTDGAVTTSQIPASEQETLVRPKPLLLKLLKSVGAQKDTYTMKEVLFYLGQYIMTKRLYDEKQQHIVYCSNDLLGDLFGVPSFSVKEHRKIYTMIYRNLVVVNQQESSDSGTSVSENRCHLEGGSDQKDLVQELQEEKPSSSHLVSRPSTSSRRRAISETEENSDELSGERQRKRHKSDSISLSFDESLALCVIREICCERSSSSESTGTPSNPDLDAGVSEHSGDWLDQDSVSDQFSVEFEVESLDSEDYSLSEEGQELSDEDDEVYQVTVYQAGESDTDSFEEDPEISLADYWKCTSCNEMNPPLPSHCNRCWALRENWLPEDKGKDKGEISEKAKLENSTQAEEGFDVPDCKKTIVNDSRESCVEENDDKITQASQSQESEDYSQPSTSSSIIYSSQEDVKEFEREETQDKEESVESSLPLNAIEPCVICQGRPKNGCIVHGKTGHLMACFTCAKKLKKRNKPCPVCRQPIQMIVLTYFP
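Assay system: stable mammalian line carrying autodegrading MDM2–luciferase fusion reporter; Input: 2000 cells in each well; Compound dosing: single-point 5 µM; Schedule: 2 h compound exposure at 37 °C; Signal: SteadyLite luciferase luminescence after 15 min room-temperature reagent incubation; Evaluation: % luminescence enhancement versus blank-corrected plate control mean; Benchmarks: plate controls and plate blanks.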
NPY Y2 blocker: NPY-Y2 receptor antagonists, primary screen, cell-based. 140,000 compounds, 0.99% hits. NPY-Y2 expressing cells, antagonist mode. inhibition, % at 2.7 µM; in the data active means inhibition above about 17%
Measles CPE: compounds protecting cells from measles virus cytopathic effect, primary screen, measles RdRp inhibitor project, single point, MLSMR library, absorbance. Measles virus-infected cells, CPE protection. protection (pct of control), % at 4 µM. 140,000 compounds, 1.5% hits; in the data active means protection mostly above about 24%, no sharp cut-off; inactive means mostly below about 26%
NPY1 antag ctr: NPY-Y1 receptor antagonists, selectivity check, counter-screen for NPY-Y2 antagonist project, cell-based | 710 compounds, 19% hits | AID 1256, 2008 | shares compounds with NPY Y2 blocker | cell-based NPY-Y1 antagonism counterscreen | inhibition, % at 3.6 µM; in the data active means inhibition above about 20%;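 further: cells challenged with NPY then isoproterenol with cAMP sensed through a CNG channel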
NPY-Y2 ant conf: NPY-Y2 receptor antagonists, retest of hits, confirmation, HEK293-CNG cells, membrane potential fluorescence, triplicate; shares compounds with NPY Y2 blocker; HEK293 NPY-Y2 CNG channel; inhibition, % at 2.8 µM; 710 compounds, 32% hits; AID 1257, 2008;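 active means mean inhibition of triplicate wells above the hit cutoff set in the primary screen, cut at about 17% in these data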
Large screens that a line does not name were inactive (follow-up assays come after a bar, where shown).

Cc1ccc(OCc2nc(C#N)c(NCc3ccc4c(c3)OCO4)o2)cc1	NPY Y2 blocker 22 | NPY1 antag ctr inactive | NPY-Y2 ant conf inactive
CCn1ccnc1CN(C)Cc1cn[nH]c1-c1ccc(OC)c(F)c1	none (no result: NPY Y2 blocker, Measles CPE)
Cc1ccc(-c2cc(C(=O)Nc3ccc4c(c3)OCCO4)c3ccccc3n2)cc1	NPY Y2 blocker 27 | NPY1 antag ctr inactive | NPY-Y2 ant conf 39
Cn1cc([N+](=O)[O-])c(C(=O)n2cccn2)n1	none (no result: NPY-Y1 antag, NPY Y2 blocker, Measles CPE)
Oc1ccccc1CNc1ccc(Br)cn1	NPY Y2 blocker 151 | NPY1 antag ctr 26 | NPY-Y2 ant conf 52
O=C(NC1CCCCC1)c1cnn2c(C(F)(F)F)cc(-c3ccco3)nc12	NPY Y2 blocker 19 | NPY1 antag ctr inactive | NPY-Y2 ant conf inactive
CCOc1ccccc1NC(=O)CN1CCC(NC(=O)c2ccccc2C)CC1	none (no result: NPY-Y1 antag, MDM2 E3 inh, NPY Y2 blocker, Measles CPE)
CCOC(=O)c1cc(-c2ccc3c(c2)OCCO3)nc2c1c(C)nn2CCC#N	none
Cc1cccc(OCCCSc2nc3ccc(C)cc3[nH]2)c1	NPY Y2 blocker 17 | NPY1 antag ctr inactive | NPY-Y2 ant conf inactive
CCOC(=O)N1CCN(CC(O)COc2ccccc2C(C)CC)CC1 (stereo unspecified)	none
Cc1cccc2c1CC(C)(C)N/C2=C\C(N)=O	none
Cc1cc(Nc2ccccc2)nc(NCc2ccccc2)n1	none
COc1ccc(C(C(=O)NC(C)(C)C)N(C(=O)Cn2nnc3ccccc32)c2cccc(C(C)=O)c2)cc1O (stereo unspecified)	none (no result: NPY-Y1 antag, MDM2 E3 inh, NPY Y2 blocker, Measles CPE)
CCN(CC)CC#CCC(C)(c1ccccc1)c1ccccc1	NPY Y2 blocker 18 | NPY1 antag ctr inactive | NPY-Y2 ant conf 21
CC(C)OC(=O)/C(=C/c1ccc2c(c1)c1ccccc1n2C)NC(=O)c1ccccc1	NPY Y2 blocker 21 | NPY1 antag ctr inactive | NPY-Y2 ant conf 20
Cc1cccc(NC(=O)C(c2cccc([N+](=O)[O-])c2)N2CCCCC2)c1 (stereo unspecified)	NPY Y2 blocker 17 | NPY1 antag ctr inactive | NPY-Y2 ant conf inactive
O=C1Nc2ccccc2C1(O)C/C(=N/O)c1ccccc1 (stereo unspecified)	none (no result: NPY Y2 blocker, Measles CPE)
O=C(COC(=O)c1cccc(Cl)c1)Nc1cc(Cl)ccc1Oc1ccccc1	NPY Y2 blocker 19 | NPY1 antag ctr inactive | NPY-Y2 ant conf inactive
COc1ccccc1OCC#CCNC1CCCCC1C (stereo unspecified)	none (no result: NPY Y2 blocker, Measles CPE)
O=C(Cc1ccc(Cl)cc1)Nc1ccc(NC(=O)c2ccccc2)cc1	NPY Y2 blocker 21 | NPY1 antag ctr inactive | NPY-Y2 ant conf inactive
CCN(CC)c1nc2cc(OC)ccc2cc1C#N	NPY Y2 blocker 23 | NPY1 antag ctr inactive | NPY-Y2 ant conf inactive
Cc1ccc(-c2nn3c(C)nnc3s2)cc1NC(=O)c1ccc(-c2ccc(Cl)cc2Cl)o1	NPY Y2 blocker 19 (no result: MDM2 E3 inh) | NPY1 antag ctr 22 | NPY-Y2 ant conf 24
Cc1cc(C(=O)N[C@H](c2ccccc2)[C@@]2(C)C[C@@H]2[C@@H](C)C(=O)Nc2ccc3ccccc3c2)n(C)n1	none (no result: MDM2 E3 inh)
O=C(Nc1ccc(S(=O)(=O)NC2CCCC2)cc1)c1cnccn1	NPY Y2 blocker 23 | NPY1 antag ctr inactive | NPY-Y2 ant conf inactive
CCC(=O)Nc1nonc1-c1nc2ccccc2n1Cc1cccc2ccccc12	NPY Y2 blocker 18 | NPY1 antag ctr 26 | NPY-Y2 ant conf 41
Cc1ccc(N=c2oc3cc(O)ccc3cc2C(N)=O)cc1	none
CC(C)(C)c1nc(SCC(=O)c2ccccc2)c2ccccc2n1	none (no result: NPY Y2 blocker, Measles CPE)
Cc1ccc(OCC(=O)Nc2ccccc2N2CCCC2)c(C)c1	none (no result: NPY Y2 blocker, Measles CPE)
Cc1nccc(-c2cc(-c3ccc(Cl)cc3Cl)no2)n1	none (no result: NPY-Y1 antag, NPY Y2 blocker, Measles CPE)
O=C(NC(NC(=S)Nc1cccc(C(=O)O)c1)C(Cl)(Cl)Cl)OCc1ccccc1 (stereo unspecified)	none
CN(CC(=O)Nc1ccc(C#N)cc1)Cc1ccc(Cl)cc1	NPY Y2 blocker 18 | NPY1 antag ctr inactive | NPY-Y2 ant conf inactive
CCOC(=O)Cc1csc(SCC(=O)Nc2cc(Cl)ccc2Oc2ccccc2)n1	NPY Y2 blocker 19 | NPY1 antag ctr inactive | NPY-Y2 ant conf inactive
COc1cc(C(=O)N2CCC(O)(c3ccccc3)CC2)cc(OC)c1OC	none
COc1ccc(Cn2c(C)nnc2-c2cnn(C)c2N)cc1	none (no result: NPY Y2 blocker, Measles CPE)
CCOC(=O)c1c(-c2ccc(C)o2)csc1NC(=O)COC(=O)c1cccs1	NPY Y2 blocker 20 | NPY1 antag ctr inactive | NPY-Y2 ant conf inactive
CCCC(c1nnnn1C(C)(C)CC)N1CCN(C2CCCC2)CC1 (stereo unspecified)	NPY Y2 blocker 25 | NPY1 antag ctr inactive | NPY-Y2 ant conf inactive
CCCCNC(=O)c1onc(CSc2cccc(C)c2)c1C(=O)O	NPY Y2 blocker 21 | NPY1 antag ctr inactive | NPY-Y2 ant conf inactive
S=C(NCCc1ccccc1)N/N=C/c1cccc(Cl)c1Cl	NPY Y2 blocker 26 | NPY1 antag ctr 31 | NPY-Y2 ant conf 50
Cc1ccc(Oc2nc(CN3CCOCC3)nc3sc4c(c23)CCC(C)C4)cc1 (stereo unspecified)	NPY Y2 blocker 22 | NPY1 antag ctr 29 | NPY-Y2 ant conf 30
Cc1ccc(NC(=O)c2cccs2)cc1	none
CCOC(=O)CCCCC(=O)c1[nH]c(=O)[nH]c1CSc1nnc2c3ccccc3n(C(C)C)c2n1	NPY Y2 blocker 32 | NPY1 antag ctr inactive | NPY-Y2 ant conf 45
O=C(C(Sc1ccccc1)c1ccccc1)N1CCN(c2ccccc2)CC1 (stereo unspecified)	NPY Y2 blocker 19 | NPY1 antag ctr inactive | NPY-Y2 ant conf inactive
CCN(CCNC(=O)C1CCCN(S(=O)(=O)CC)C1)c1ccccc1 (stereo unspecified)	none
CCCCOn1c(C)c(C(=O)OCC)c2c3no[n+]([O-])c3ccc21	none
